Source: PubChem
HIF act: HIF pathway transcriptional activators, primary screen, cell-based, U2OS HRE-luciferase, luminescence; hit rate 0.32% among 300,000; activation, % at 7.5 µM (by protocol); U2OS HRE-luciferase reporter; normalized: DMSO 0%, desferrioxamine 100%; AID 1910, 2009;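 active means mean activation of at least 10% of the iron chelator positive control signal, with at least half of replicates also reaching 10%; inconclusive means mean and replicate majority disagree about reaching 10%; inactive means mean and most replicates under 10%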
HSF-1 act: HSF-1 activators, primary screen, NIH3T3-HGL cells, MG132 stress, luminescence, single point; NIH3T3-HGL HSF-1 luciferase reporter, 8 h; 100% = twice DMSO control signal; activation, % at 9 µM; hit rate 1.7% among 300,000; AID 504408, 2011;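 active means mean replicate activation of at least 50% with a set share of replicates each reaching 50%; inconclusive means only one of those two conditions met; inactive means mean below 50% and too few replicates reaching it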;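 further: 0% = median of the neutral control wells and 100% = twice that signal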
Calb FLC: C. albicans growth inhibition with fluconazole, primary screen, CaCi-2 strain, Alamar Blue fluorescence. C. albicans CaCi-2 (fluconazole-resistant clinical isolate) + fluconazole, 48 h. growth inhibition, % (concentration not given with the values). hit rate 0.57% among 300,000;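 active means growth inhibition above about 58% in most replicates, limit read from the data, passing the limit was not always enough; inconclusive means exactly half the replicates above a set limit; inactive means most replicates below a set limit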;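 further: all wells also contain fluconazole at 8 µg/ml as a sub-toxic cotreatment; 0% = median of DMSO wells and 100% = median of geldanamycin control wells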
T cruzi inh: inhibitors of intracellular T. cruzi growth, primary screen, luminescence, NIH3T3 host cells; AID 1885, 2009; inhibition, % (test concentration not listed); T. cruzi beta-gal in NIH3T3, 90 h; hit rate 1.4% among 300,000;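 active means mean inhibition across valid replicates above about 55%, limit read from the data; inconclusive means mean below that limit but half or more replicates reach it; inactive means mean below it, under half of replicates reach it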;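 further: signal also drops with host cell toxicity which is not excluded here; 0% = plate median of DMSO wells and 100% = zero luminescence signal; higher percent means less beta-gal luminescence so fewer parasites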
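System: NIH/3T3 fibroblasts plus reporter T. cruzi. Medium: DMEM plus 2% FBS. Probe or stimulus: 5000 reporter trypomastigotes per well. Compound: single 50 nL compound addition per well in DMSO. Incubation: co-culture of at least 90 h after 3 h attachment. Detection: GalScreen β-gal luminescence, detergent lysis, 60 min. Evaluation: parasite load inhibition, %.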
HSF1 inh: HSF1 inhibitors in luciferase reporter cells, primary screen, cell-based, NIH3T3, luminescence | activity change, negative = inhibition, % at 7.5 µM (by protocol) | hit rate 0.77% among 300,000 | NIH3T3-HGL HSE-luciferase, MG132-induced, luminescence 8 h; stronger effect = lower value;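 active means more than half of replicate wells show activity change below -50%, luminescence cut by over half; inconclusive means some wells, but at most half, below -50%; inactive means no replicate well below -50%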;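 further: luciferase reports HSF-1 transcriptional activity via heat shock element; 0% = median of DMSO wells and -100% = zero luminescence signal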
Numbers without * were called inactive; ? = inconclusive; . = no result given; ! = not confirmed by another sample. In the library only some 4.4% were active in any assay of this set; here they are far more common.

SMILES | HIF act | HSF-1 act | Calb FLC | T cruzi inh | HSF1 inh
Cc1ccc(/C=N/Nc2nnc(Cl)c3ccccc23)cc1 | 1.6 | 64.6* | 33.2 | -13.2 | 34.1
Cc1cc(NC(=O)Nc2cccc(C)c2C)no1 | 0.0 | -2.9 | 1.4 | -4.8 | 2.9
CCN(CC)S(=O)(=O)c1ccc(C)c(NC(=O)CN2C(=O)NC3(CCCC3)C2=O)c1 | 0.0 | 7.2 | -6.9 | 3.2 | -11.4
CCc1ccc2c(COC(=O)c3n[nH]c4ccccc34)cc(=O)oc2c1 | 5.9 | ? | 6.2 | 10.0 | 49.6
CCOCCn1ccc2c(OCC(=O)Nc3ccccc3OC)cccc2c1=O | -0.2 | 14.4 | -5.7 | 9.1 | 6.8
COc1ccccc1CN1C(=O)[C@@H]2Cc3c([nH]c4ccccc34)C(C)(C)N2C1=O | -1.5 | -2.5 | -5.8 | 18.4 | 7.2
CCNC(=S)NNC(=O)C(c1ccccc1)c1ccccc1 | 0.4 | 30.6 | 0.5 | 7.9 | 6.0
Cc1nc(C)c(-c2ccc(SCc3ccccc3C)nn2)s1 | 2.8 | 31.4 | -2.7 | -0.6 | 7.2
O=[N+]([O-])c1ccc(/C=N/n2cnc3ccccc32)s1 | 2.1 | 62.7* | ? | 73.0* | 36.9
CCn1nc(C(=O)OCC(=O)Nc2nc(-c3ccc(OC)cc3)cs2)c2ccccc2c1=O | 1.3 | 77.0* | -29.6 | -4.4 | 39.9
Cc1ccc(S(=O)OCC(=O)Nc2cc(Cl)ccc2N2CCOCC2)cc1 (stereo not drawn) | -0.3 | -25.8 | 7.7 | -0.3 | -1.7
O=C(Nc1cccc(Cl)c1)c1ccc(Cn2cc(Cl)cn2)cc1 | 0.4 | 53.1* | 0.8 | 4.5 | 20.3
COc1cc(C(=O)Oc2ccccc2/C=N/NC(=O)c2ccc(C)c(Cl)c2)cc(OC)c1OC | 0.9 | 2.5 | -14.4 | 55.3* | -1.0
Cc1c(C(=O)OCC(C)C)[nH]c2c1C(=O)CC(c1cccs1)C2 (stereo not drawn) | 0.4 | -9.7 | 10.8 | 54.7* | -14.0
Cc1c(Cl)cccc1NC(=O)c1cc(-c2ccccc2O)n[nH]1 | 2.1 | 86.7* | -0.9 | -15.8 | 68.6
COc1ccc(C2Nc3ccccc3C(=O)N2c2ccc(C)cc2)cc1COc1ccccn1 (stereo not drawn) | 3.7 | 57.9* | -2.7 | -10.7 | 21.8
CNC(=S)N/N=C/c1ccc(-c2ccc(Cl)c([N+](=O)[O-])c2)o1 | 0.3 | 30.2 | 84.7* | 0.5 | 13.2
CCN(CC)c1nc(N)c(C#N)c(CC#N)c1C#N | -4.0 | 10.9 | -9.9 | 26.2 | 5.2
C=CCOc1ccc(/C=C/C(=O)OCC(=O)NC2CCCCCCC2)cc1 | -0.3 | -3.4 | -2.7 | -4.6 | -5.0
O=C(Nc1ccc(N2CCOCC2)cc1N1CCOCC1)c1ccc([N+](=O)[O-])cc1Cl | -0.9 | -0.3 | -2.4 | 12.8 | 0.6
Clc1ccccc1OCCCCn1ccnc1 | 0.0 | 9.4 | 6.5 | 62.9* | 5.8
CCOC(=O)C#CC(CCc1ccccc1)OS(N)(=O)=O (stereo not drawn) | -2.3 | 25.1 | 9.9 | -4.3 | 16.6
O=C(NCCc1ccccc1)C1CCCN1C(=O)Nc1ccc(Cl)cc1 (stereo not drawn) | -2.3 | 0.0 | -1.9 | -0.9 | -4.1
Fc1ccccc1/C=C1\CCCC2=C1NC(=S)NC2c1ccccc1F (stereo not drawn) | -0.1 | 22.1 | -1.0 | 34.0 | -0.1
Fc1cc(Br)ccc1NC(=S)Nc1ccccc1 | 2.4 | 28.2 | -9.4 | -7.8 | 10.8
SMILES | HIF act | HSF-1 act | Calb FLC | T cruzi inh | HSF1 inh
Cc1noc(/C=C/N(C)C)c1S(=O)(=O)N1CCCC(C(=O)N2CCCCC2)C1 (stereo not drawn) | -0.3 | -14.7 | 4.8 | 11.6 | -0.9
Cc1nnsc1C(=O)N/N=C/c1ccc2ccccc2c1O | 115.5* | -12.7 | -8.1 | 54.7* | -12.5
Cc1ccc(C(=O)Nc2ncccc2S(=O)(=O)c2ccccc2)cc1 | 2.1 | 28.3 | 1.8 | -1.5 | 8.3
CC1(C)CCCN(Cc2c(O)ccc3c(=O)c(-c4nc5ccccc5s4)c(N)oc23)C1 | 2.0 | 79.4* | -5.1 | 53.7 | 51.7
Cc1ccc(N=c2sc(C)c(C)n2C)cc1 | 3.4 | 0.6 | -0.1 | -15.0 | 3.8
Clc1ccc(/C=N/Nc2nnc(Cl)c3ccccc23)cc1 | 3.0 | 120.8* | 4.8 | -9.0 | 85.0
